Key:
Mus musculus [1] = organism: Mus musculus; test: Antioxidant activity in Swiss albino mouse assessed as reduced glutathione level measured per mg of tissue after 7 days; type: functional
Method in brief: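 Male Swiss albino mice (24 ± 2 g) given compound orally in 0.1 ml double-distilled water daily for 7 days; controls got water. Perfused liver homogenized 10% w/v in tris-KCl pH 7.4, precipitated with 25% TCA, centrifuged. 0.1 ml supernatant mixed with 2 ml 0.6 mM DTNB and 0.9 ml […] pH 8.0; absorbance at 412 nm for GSH.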

[2] = Antioxidant activity assessed as ABTS radical scavenging activity after 1 min; type: functional
Method in brief: (§1)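 ABTS radical cation made from 7 mM ABTS in deionized water plus potassium persulphate (2.45 mM), kept dark at room temperature 12–16 h, then diluted with ethanol to A734 0.700 ± 0.020. 1 ml of this added to 10 µl compound; absorbance at 734 nm read at 30 °C at 1–6 min after mixing. Triplicate determinations.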

[3] = Antioxidant activity assessed as ABTS radical scavenging activity after 2 mins; type: functional; method in brief: as §1
[4] = system: Radical scavenging activity; test: Antioxidant activity assessed as DPPH radical scavenging activity at 1 mg/ml; type: functional
Method in brief: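 Compound stock 1 mg/ml in methanol; 50 µl added to 5 ml 0.004% methanolic DPPH. Incubated 30 min in dark at room temperature, absorbance at 517 nm against blank. Percent inhibition calculated by formula; triplicate.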

Mus musculus [5] = organism: Mus musculus; test: Antioxidant activity in Swiss albino mouse assessed as lipid peroxidation level measured per mg of tissue after 7 days; type: functional, organism-based
Method in brief: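 Male random-bred Swiss albino mice (24 ± 2 g) dosed orally once daily for 7 days with compound in 0.1 ml double-distilled water; controls water only. Liver perfused with cold 0.9% NaCl, homogenized 10% w/v in tris-KCl pH 7.4. TBARS: sample with tris-KCl, 30% TCA, 52 mM TBA, 25 min at 80 °C, centrifuged; supernatant read at 531.8 nm, expressed as malondialdehyde per mg protein.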

[6] = Antioxidant activity assessed as ABTS radical scavenging activity after 4 mins; type: functional; method in brief: as §1
[7] = Antioxidant activity assessed as ABTS radical scavenging activity after 6 mins; type: functional; method in brief: as §1

Compound | Activity (Mus musculus [1]) | deltaA [2] | deltaA [3] | inhibition [4] | Activity (Mus musculus [5]) | deltaA [6] | deltaA [7]
COc1cccc2c1Nc1c(c(=O)[nH]c3c(OC)cccc13)S2 | 4.8 nmol | 0.055 | 0.052 | 54.3% | 6.81 nmol | 0.052 | 0.052
COc1cccc2c3c(c(=O)[nH]c12)Sc1cc(Br)ccc1N3 | 5.01 nmol | 0.141 | 0.098 | 53.8% | 6.51 nmol | 0.098 | 0.095
Cc1ccc2[nH]c(=O)c3c(c2c1)Nc1c(C)cccc1S3 | 4.5 nmol | 0.56 | 0.52 | 8.33% | 6.69 nmol | 0.52 | 0.52
Cc1cccc2c1Nc1c(c(=O)[nH]c3c(C)cccc13)S2 | 4.51 nmol | 0.62 | 0.61 | 2.71% | 6.72 nmol | 0.61 | 0.61
Cc1ccc2[nH]c(=O)c3c(c2c1)Nc1c(cccc1C(F)(F)F)S3 | 4.9 nmol | 0.328 | 0.318 | 22.4% | 6.53 nmol | 0.318 | 0.318
Cc1ccc2[nH]c(=O)c3c(c2c1)Nc1ccc(Br)cc1S3 | 5 nmol | 0.412 | 0.406 | 13.7% | 6.42 nmol | 0.406 | 0.406
